Square brackets hold non-standard residues; d marks the D form. Peptide text beside a SMILES is read from it. Aib = CC(C)(N)C(=O)O
Experiments:
[1] = Inhibition of HIV1 gp41 by metallopeptide-based fluorescence assay; parameters: species or system Human immunodeficiency virus 1
In short: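 HR1 coiled-coil metallopeptide receptor [Fe(II)(env2.0)3]2+ (7.2 μM final) was mixed with LY-labelled HR2 probe C18-Aib-LY (1 μM) and 20 μM inhibitor in 25 mM Tris, 25 mM sodium acetate pH 7.0, 0.01% Tween 20, 4% DMSO. Inhibitor displacement relieved quenching; fluorescence was read at ex 425/em 540 nm. Signal was taken as primary/control scan ratio and Ki derived from binding equations.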

[2] = Inhibition of HIV1 gp41 by metallopeptide-based fluorescence assay using dose response study; parameters: species or system Human immunodeficiency virus 1
In short: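 Competitive dose-response with 7.2 μM Fe(II) HR1 metallopeptide receptor and 1 μM C18-Aib-LY probe across varying inhibitor concentrations. Buffer was pH 7.0 Tris/acetate with 0.01% Tween 20 and 4% DMSO; read at ex 425/em 540 nm, relative to free-probe maximum. Curves were fit to equations 5 and 8 for Ki; three independent experiments, mean ± SD.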

[3] = tested on: Human immunodeficiency virus 1; test: Antiviral activity against HIV1 assessed as inhibition of fusion of gp160 expressing human HeLa cells and CCR5-expressing Tat-long terminal repeat luciferase reporter cells; type: functional, organism-based; conditions: Human immunodeficiency virus 1, HeLa
In short: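 Cell-cell fusion run by a collaborating lab: HeLa effector cells with inducible gp160 expression were mixed with CCR5-expressing Tat-LTR-luciferase reporter cells, and syncytium formation was scored. DMSO in cell culture was capped at 1%.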

[4] = tested on: Human immunodeficiency virus 1; test: Antiviral activity against HIV1 assessed as syncytium inhibition by cell-cell fusion assay; type: functional, organism-based
In short: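 HIV-1 fusion run as a cell-cell assay: HeLa effector cells with inducible gp160 expression were paired with CCR5-expressing reporter cells carrying Tat-responsive LTR-luciferase, with luciferase as the read-out. DMSO in culture was capped at 1%.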

[5] = tested on: Human immunodeficiency virus 1; test: Antiviral activity against HIV1 assessed as six-helix bundle formation assay; type: functional

Structure (SMILES)	Ki [1] [µM]	Ki [2] [µM]	IC50 [3] [µM]	IC50 [4] [µM]	IC50 [5] [µM]
O=C(O)c1ccc(NC(=O)c2cccc(Cc3cccc4cccnc34)c2)c(Cc2cccc(F)c2)c1	1.15	1.51	8	–	–
O=C(O)c1ccc(NC(=O)c2cccc(Cc3ccc(F)cc3)c2)c(Cc2cccc([N+](=O)[O-])c2)c1	1.2	1.34	8	–	–
CC[C@H](C)[C@H](NC(=O)[C@H](CC(C)C)NC(=O)[C@H](CO)NC(=O)[C@@H](NC(=O)[C@H](Cc1ccc(O)cc1)NC(=O)[C@H](CC(N)=O)NC(=O)C(C)(C)NC(=O)[C@@H](NC(=O)[C@H](CCC(=O)O)NC(=O)[C@H](CCCNC(=N)N)NC(=O)[C@H](CC(=O)O)NC(=O)[C@H](Cc1c[nH]c2ccccc12)NC(=O)[C@H](CCC(=O)O)NC(=O)C(C)(C)NC(=O)[C@H](Cc1c[nH]c2ccccc12)NC(=O)[C@@H](NC(=O)[C@H](CCSC)NC(C)=O)[C@@H](C)O)[C@@H](C)CC)[C@@H](C)O)C(=O)N[C@@H](CS)C(N)=O (Ac-MTW[Aib]EWDREI[Aib]NYTSLIC-NH2)	0.6	0.8	–	–	–
O=C(O[C@@H]1Cc2c(O)cc(O)cc2O[C@H]1c1cc(O)c(O)c(O)c1)c1cc(O)c(O)c(O)c1 (single isomer, unassigned) [GALLOCATECHIN GALLATE]	–	–	–	4.32	–
O=C(O[C@@H]1Cc2c(O)cc(O)cc2O[C@@H]1c1cc(O)c(O)c(O)c1)c1cc(O)c(O)c(O)c1 [EPIGALOCATECHIN GALLATE]	–	–	–	–	19.9

Source: ChEMBL document CHEMBL1150796, “A novel fluorescence intensity screening assay identifies new low-molecular-weight inhibitors of the gp41 coiled-coil domain of human immunodeficiency virus type 1” (Antimicrob Agents Chemother, 2007)
